Data reported in ChEMBL document CHEMBL4145642, “Natural Inhibitors of the RhoA-p115 Complex from the Bark of Meiogyne baillonii” (J Nat Prod, 2018).

The molecules below were run against T1, Neuroepithelial cell-transforming gene 1 protein (Homo sapiens) (UniProt Q7Z628) (assay: (§1) Inhibition of Net1 (149 to 501 residues) (unknown origin) interaction with GDP-loaded His-tagged RhoA F25N mutant (1 to 180 residues) assessed as reduction in BODIPY-GTP-GDP exchange at 200 uM pretreated for 30 mins followed by RhoA addition by fluorescence based spectrophotometric method relative to control).
T1 sequence (whole entry): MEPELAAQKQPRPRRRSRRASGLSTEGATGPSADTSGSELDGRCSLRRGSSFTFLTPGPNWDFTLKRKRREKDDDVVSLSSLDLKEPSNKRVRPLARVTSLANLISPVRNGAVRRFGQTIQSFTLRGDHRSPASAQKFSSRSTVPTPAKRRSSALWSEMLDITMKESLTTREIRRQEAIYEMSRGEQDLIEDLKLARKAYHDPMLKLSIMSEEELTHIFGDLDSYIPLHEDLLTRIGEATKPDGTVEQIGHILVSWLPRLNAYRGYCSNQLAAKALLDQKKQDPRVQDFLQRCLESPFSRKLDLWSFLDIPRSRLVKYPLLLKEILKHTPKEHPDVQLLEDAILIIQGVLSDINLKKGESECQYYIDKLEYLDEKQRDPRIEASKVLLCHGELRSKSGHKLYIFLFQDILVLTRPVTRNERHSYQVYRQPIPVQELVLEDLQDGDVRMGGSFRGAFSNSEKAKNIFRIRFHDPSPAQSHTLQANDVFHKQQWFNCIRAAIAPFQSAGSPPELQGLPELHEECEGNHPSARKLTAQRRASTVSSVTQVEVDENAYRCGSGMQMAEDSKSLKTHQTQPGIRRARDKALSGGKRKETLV

For `COc1c(O)cc2c3c(cc4c(O)cccc4c13)NC2=O`, which inhibition is on record?
Its inhibition is 5%.

Which inhibition does the source give for `COc1cc(C)c2c(c1)Oc1c(cc(OC)cc1C(=O)O)OC2=O` here?
Its inhibition is 5%.

How did the inhibition turn out when `CN1CCc2cc3c(c4c2c1cc1ccccc14)OCO3` [DEHYDROROEMERINE] was run?
The inhibition was 83%.

How did the inhibition turn out when `COc1c(O)cc2c3c(cc4ccccc4c13)NC(=O)C2=O` was run?
The inhibition was 4%.

What follows are molecules tested against T2, Rho guanine nucleotide exchange factor 1 (Homo sapiens) (UniProt Q92888) (assay: as §1, with “p115 DHPH22 domain (395” for “Net1 (149”, “766” for “501”).
T2 sequence (whole entry): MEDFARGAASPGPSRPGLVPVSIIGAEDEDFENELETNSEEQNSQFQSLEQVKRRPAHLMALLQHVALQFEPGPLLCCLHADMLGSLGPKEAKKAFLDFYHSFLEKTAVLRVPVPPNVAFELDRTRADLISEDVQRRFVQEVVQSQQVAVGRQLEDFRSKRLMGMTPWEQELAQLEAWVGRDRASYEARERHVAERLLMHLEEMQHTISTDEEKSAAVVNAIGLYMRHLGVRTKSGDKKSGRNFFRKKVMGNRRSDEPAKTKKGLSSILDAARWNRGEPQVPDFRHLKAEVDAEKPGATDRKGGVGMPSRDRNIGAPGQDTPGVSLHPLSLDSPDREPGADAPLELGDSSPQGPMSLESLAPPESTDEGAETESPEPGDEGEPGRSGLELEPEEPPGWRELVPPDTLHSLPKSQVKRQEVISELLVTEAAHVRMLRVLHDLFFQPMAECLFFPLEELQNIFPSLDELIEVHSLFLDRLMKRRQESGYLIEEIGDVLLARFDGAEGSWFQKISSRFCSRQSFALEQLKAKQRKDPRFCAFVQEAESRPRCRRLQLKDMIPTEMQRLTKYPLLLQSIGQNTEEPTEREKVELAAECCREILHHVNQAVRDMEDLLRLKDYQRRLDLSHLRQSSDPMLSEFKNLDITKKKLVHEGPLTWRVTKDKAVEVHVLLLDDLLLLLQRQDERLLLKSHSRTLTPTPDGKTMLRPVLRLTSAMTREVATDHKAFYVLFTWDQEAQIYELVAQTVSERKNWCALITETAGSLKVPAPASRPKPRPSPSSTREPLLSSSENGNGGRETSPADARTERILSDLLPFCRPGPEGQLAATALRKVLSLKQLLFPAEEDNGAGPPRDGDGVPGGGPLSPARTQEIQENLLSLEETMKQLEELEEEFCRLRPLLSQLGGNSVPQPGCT

With `COc1cc(C)c2c(c1C=O)Oc1c(c(C)c(O)c3c1C(O)OC3=O)OC2=O` (stereo unspecified) [STICTIC ACID] as the molecule, how does the inhibition read?
Its inhibition is 50.5%.

How did the inhibition turn out when `C=CCC/C=C\C#CC#CCCCCCC[C@H]1C(=O)O[C@H](C)[C@@H]1OC(C)=O` was run?
The inhibition was 0%.

With `C=CCC/C=C/C#CC#CCCCCCCCC[C@H]1C(=O)O[C@H](C)[C@@H]1OC(C)=O` as the molecule, how does the inhibition read?
Its inhibition is 0%.

Which inhibition does the source give for `C=CCC/C=C\C#CC#CCCCCCCC1=C[C@@H](C)OC1=O` here?
Its inhibition is 0%.

With `C=CCC/C=C/C#CC#CCCCCCCCC(=O)O` as the molecule, how does the inhibition read?
Its inhibition is 0%.

Which inhibition does the source give for `COc1c(O)cc2c3c(cc4c(O)cccc4c13)NC2=O` here?
The inhibition was 0%.

Which inhibition does the source give for `COc1cc(C)c2c(c1)Oc1c(cc(OC)cc1C(=O)O)OC2=O` here?
Its inhibition is 1%.

How did the inhibition turn out when `C=CCC/C=C/C#CC#CCCCCCC[C@H]1C(=O)O[C@H](C)[C@@H]1OC(C)=O` was run?
Its inhibition is 10%.

How did the inhibition turn out when `CN1CCc2cc3c(c4c2c1cc1ccccc14)OCO3` [DEHYDROROEMERINE] was run?
Its inhibition is 21%.

With `COc1c(O)cc2c3c(cc4ccccc4c13)NC(=O)C2=O` as the molecule, how does the inhibition read?
The inhibition was 0%.

The molecules below were run against Neuroepithelial cell-transforming gene 1 protein (Homo sapiens, UniProt Q7Z628, F25N) (assay: Inhibition of Net1 (149 to 501 residues) (unknown origin) interaction with GDP-loaded His-tagged RhoA F25N mutant (1 to 180 residues) assessed as reduction in BODIPY-GTP-GDP exchange pretreated for 30 mins followed by RhoA addition by fluorescence based spectrophotometric method).
Outline: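 Exchange is started with 0.1 μM GDP-loaded His-RhoA F25N (1−180). Fluorescence (ex 480/em 540 nm) is read every minute, and initial rate is taken over the first 15 min. Controls are run with and without GEF.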

With `CN1CCc2cc3c(c4c2c1cc1ccccc14)OCO3` [DEHYDROROEMERINE] as the molecule, how does the IC50 read?
Its IC50 is 120 µM.

What follows are molecules tested against Rho guanine nucleotide exchange factor 1 (Homo sapiens, UniProt Q92888, F25N) (assay: Inhibition of p115 DHPH22 domain (395 to 766 residues) (unknown origin) interaction with GDP-loaded His-tagged RhoA F25N mutant (1 to 180 residues) assessed as reduction in BODIPY-GTP-GDP exchange pretreated for 30 mins followed by RhoA addition by fluorescence based spectrophotometric method).

With `COc1cc(C)c2c(c1C=O)Oc1c(c(C)c(O)c3c1C(O)OC3=O)OC2=O` (stereo unspecified) [STICTIC ACID] as the molecule, how does the IC50 read?
Its IC50 is 187 µM.
